# According to ChEMBL document CHEMBL4765452, “Discovery of (E)-N-(4-methyl-5-(3-(2-(pyridin-2-yl)vinyl)-1H-indazol-6-yl)thiazol-2-yl)-2-(4-methylpiperazin-1-yl)acetamide (IHMT-TRK-284) as a novel orally available type II TRK kinase inhibitor capable of overcoming multiple resistant mutants” (Eur J Med Chem, 2020):
# What was measured:
# [1] = Antiproliferative activity in mouse BAF3 cells assessed as growth inhibition after 72 hrs by CCK8 assay; assay type: cell-based
# Procedure, shortened: (§1)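 TEL- or LMNA-fusion isogenic BaF3 lines grown in RPMI 1640 with 10% FBS and 1% penicillin/streptomycin at 37 °C, 5% CO₂; suspension cells collected by spinning at 800 rpm for 4 min before use; growth inhibition scored as GI₅₀.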
# [2] = target: High affinity nerve growth factor receptor (Homo sapiens, UniProt P04629); assay: Inhibition of wild type TEL fused TRKA (unknown origin) transfected in mouse BAF3 cells assessed as growth inhibition after 72 hrs by CCK8 assay; assay type: cell-based
# High affinity nerve growth factor receptor, sequence (P04629 33-796 limits assumed): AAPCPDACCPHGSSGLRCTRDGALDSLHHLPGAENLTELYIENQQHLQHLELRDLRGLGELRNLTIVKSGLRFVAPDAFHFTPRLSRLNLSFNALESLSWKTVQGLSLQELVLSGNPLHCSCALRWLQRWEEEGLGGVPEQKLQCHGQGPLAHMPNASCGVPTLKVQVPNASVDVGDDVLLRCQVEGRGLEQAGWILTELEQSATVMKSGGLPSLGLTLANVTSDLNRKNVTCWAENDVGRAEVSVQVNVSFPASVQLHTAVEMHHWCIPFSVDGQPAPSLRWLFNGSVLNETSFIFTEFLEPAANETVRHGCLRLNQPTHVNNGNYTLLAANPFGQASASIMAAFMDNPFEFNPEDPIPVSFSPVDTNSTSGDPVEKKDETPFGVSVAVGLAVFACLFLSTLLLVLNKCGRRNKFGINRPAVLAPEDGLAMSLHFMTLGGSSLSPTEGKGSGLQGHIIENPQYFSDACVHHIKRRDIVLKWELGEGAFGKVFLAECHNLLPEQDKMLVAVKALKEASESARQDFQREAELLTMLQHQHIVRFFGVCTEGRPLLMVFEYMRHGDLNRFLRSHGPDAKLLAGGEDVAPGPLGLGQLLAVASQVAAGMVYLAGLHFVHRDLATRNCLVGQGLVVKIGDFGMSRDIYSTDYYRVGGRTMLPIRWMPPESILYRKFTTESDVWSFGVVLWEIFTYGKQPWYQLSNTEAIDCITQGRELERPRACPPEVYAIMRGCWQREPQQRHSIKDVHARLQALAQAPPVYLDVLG
# [3] = target: VEGFR2 (vascular endothelial growth factor receptor 2), wild type, TEL fusion (Homo sapiens, UniProt P35968); assay: Inhibition of wild type TEL fused VEGFR2 (unknown origin) transfected in mouse BAF3 cells assessed as growth inhibition after 72 hrs by CCK8 assay; assay type: cell-based; conditions: mouse BaF3 cells transfected with wild type TEL-fused VEGFR2
# VEGFR2 (vascular endothelial growth factor receptor 2), wild type, TEL fusion, sequence (P35968 whole entry, the tested form may be a part): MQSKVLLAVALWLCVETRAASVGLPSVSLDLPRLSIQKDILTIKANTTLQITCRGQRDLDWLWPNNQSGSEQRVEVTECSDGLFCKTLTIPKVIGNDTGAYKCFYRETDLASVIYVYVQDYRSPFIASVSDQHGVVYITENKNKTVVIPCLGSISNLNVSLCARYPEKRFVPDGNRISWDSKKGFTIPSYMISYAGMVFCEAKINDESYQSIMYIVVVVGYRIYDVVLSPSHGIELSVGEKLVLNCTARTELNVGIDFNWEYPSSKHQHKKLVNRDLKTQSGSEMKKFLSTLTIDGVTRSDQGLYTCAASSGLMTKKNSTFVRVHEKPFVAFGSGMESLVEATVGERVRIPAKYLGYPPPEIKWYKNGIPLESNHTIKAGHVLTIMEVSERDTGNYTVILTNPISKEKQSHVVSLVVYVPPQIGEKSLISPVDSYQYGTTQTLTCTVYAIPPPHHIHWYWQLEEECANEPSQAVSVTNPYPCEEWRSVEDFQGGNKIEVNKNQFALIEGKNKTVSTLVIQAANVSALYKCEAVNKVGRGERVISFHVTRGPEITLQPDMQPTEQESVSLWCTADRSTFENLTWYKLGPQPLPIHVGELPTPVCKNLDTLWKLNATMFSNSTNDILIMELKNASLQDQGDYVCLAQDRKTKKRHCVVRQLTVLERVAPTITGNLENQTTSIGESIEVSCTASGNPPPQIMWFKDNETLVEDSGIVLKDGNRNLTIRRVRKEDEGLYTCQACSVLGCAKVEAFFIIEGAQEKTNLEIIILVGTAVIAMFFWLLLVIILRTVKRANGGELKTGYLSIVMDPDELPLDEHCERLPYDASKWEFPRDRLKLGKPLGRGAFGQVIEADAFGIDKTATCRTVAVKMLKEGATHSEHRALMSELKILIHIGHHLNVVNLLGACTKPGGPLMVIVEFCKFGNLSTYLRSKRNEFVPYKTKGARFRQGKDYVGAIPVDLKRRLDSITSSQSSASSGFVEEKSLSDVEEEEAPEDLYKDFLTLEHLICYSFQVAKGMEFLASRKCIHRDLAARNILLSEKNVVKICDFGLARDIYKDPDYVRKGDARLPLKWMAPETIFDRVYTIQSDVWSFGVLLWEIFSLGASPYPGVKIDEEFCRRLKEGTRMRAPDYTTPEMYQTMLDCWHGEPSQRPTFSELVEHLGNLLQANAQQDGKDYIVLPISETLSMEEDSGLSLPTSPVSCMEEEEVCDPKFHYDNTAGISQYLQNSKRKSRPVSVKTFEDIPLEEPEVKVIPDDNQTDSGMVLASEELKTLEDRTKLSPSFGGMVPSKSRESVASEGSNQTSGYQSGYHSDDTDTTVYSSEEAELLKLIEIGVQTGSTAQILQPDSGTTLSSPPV
# [4] = system: BaF3; assay: Inhibition of LMNA fused TRKA V573M mutant (unknown origin) transfected in mouse BAF3 cells assessed as growth inhibition after 72 hrs by CCK8 assay; assay type: cell-based; conditions: Homo sapiens
# [5] = system: BaF3; assay: Inhibition of LMNA fused TRKA F589L mutant (unknown origin) transfected in mouse BAF3 cells assessed as growth inhibition after 72 hrs by CCK8 assay; assay type: cell-based; conditions: Homo sapiens; procedure, shortened: as §1
# [6] = system: High affinity nerve growth factor receptor (Homo sapiens), P04629 [G667C]; assay: Inhibition of LMNA fused TRKA G667C mutant (unknown origin) transfected in mouse BAF3 cells assessed as growth inhibition after 72 hrs by CCK8 assay; assay type: cell-based; procedure, shortened: as §1
# High affinity nerve growth factor receptor (Homo sapiens), P04629 [G667C], sequence (P04629 whole entry G667C, looked up, the tested form may be a part): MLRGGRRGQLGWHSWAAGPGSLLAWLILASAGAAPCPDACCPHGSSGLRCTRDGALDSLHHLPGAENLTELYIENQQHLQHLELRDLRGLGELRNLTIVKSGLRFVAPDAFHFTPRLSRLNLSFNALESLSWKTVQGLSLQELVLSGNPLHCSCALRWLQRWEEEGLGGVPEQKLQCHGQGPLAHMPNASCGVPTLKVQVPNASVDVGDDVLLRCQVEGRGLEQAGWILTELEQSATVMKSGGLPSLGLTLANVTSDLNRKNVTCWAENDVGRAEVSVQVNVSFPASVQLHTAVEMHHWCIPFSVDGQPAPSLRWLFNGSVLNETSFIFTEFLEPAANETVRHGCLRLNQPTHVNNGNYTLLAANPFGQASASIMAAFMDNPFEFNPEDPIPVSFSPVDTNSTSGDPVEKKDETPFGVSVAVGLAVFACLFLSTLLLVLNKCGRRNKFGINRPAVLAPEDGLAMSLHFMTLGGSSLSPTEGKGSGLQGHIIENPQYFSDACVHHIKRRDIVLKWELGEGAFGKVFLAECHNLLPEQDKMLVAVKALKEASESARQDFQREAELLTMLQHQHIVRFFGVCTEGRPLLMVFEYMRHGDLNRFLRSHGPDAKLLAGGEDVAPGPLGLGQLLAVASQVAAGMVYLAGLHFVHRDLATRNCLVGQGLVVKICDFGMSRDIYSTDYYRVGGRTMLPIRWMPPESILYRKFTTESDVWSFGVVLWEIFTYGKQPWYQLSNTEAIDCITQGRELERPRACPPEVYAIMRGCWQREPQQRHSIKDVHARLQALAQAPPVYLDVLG
# [7] = system: BaF3; assay: Inhibition of LMNA fused TRKA G667S mutant (unknown origin) transfected in mouse BAF3 cells assessed as growth inhibition after 72 hrs by CCK8 assay; assay type: cell-based; conditions: Homo sapiens
# [8] = Antiproliferative activity against human KM-12-LUC cells harboring […] fused TRKA assessed as growth inhibition after 72 hrs by CCK8 assay; assay type: functional; conditions: KM12-Luc
# Procedure, shortened: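 KM-12-LUC cells seeded at 3 × 10⁴ cells/mL, incubated overnight at 37 °C, 5% CO₂, then medium replaced with fresh medium containing a range of compound concentrations for 72 h; viability read by CCK-8 absorbance at 450 nm, normalized to DMSO control, GI₅₀ from curve fitting.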
# [9] = system: BaF3; assay: Antitumor activity against mouse BAF3 cells harboring TEL fused TRKA allografted in nude mouse assessed as tumor growth inhibition at 80 mg/kg, po administered once daily for 10 days relative to control; assay type: functional; conditions: 240 h, time 10 day, read-out: TGI
# Procedure, shortened: (§2)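 Nu/nu mice given 1 million BaF3 cells (TEL-TRKA, TEL-TRKB, TEL-TRKC, LMNA-TRKA-F589L or LMNA-TRKA-G667S) in DMEM, 1:1 with matrigel, injected subcutaneously into the right flank; oral gavage began at 200–400 mm³, 5 mice per group, compound in 0.5% methylcellulose/0.4% Tween 80 in ddH₂O, 10 days; tumor volume [(W²×L)/2] and body weight recorded daily; TGI versus vehicle.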
# [10] = system: BaF3; assay: Antitumor activity against mouse BAF3 cells harboring TEL fused TRKC allografted in nude mouse assessed as tumor growth inhibition at 80 mg/kg, po administered once daily for 10 days relative to control; assay type: functional; conditions: 240 h, time 10 day, read-out: TGI; procedure, shortened: as §2
# [11] = Antitumor activity against human […] cells xenografted in nude mouse assessed as tumor growth inhibition at 80 mg/kg, po administered once daily for 10 days relative to control; assay type: functional; conditions: KM12-Luc, 240 h, time 10 day, read-out: TGI
# Procedure, shortened: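 Nu/nu mice given 5 million KM-12-LUC cells in DMEM, 1:1 with matrigel, injected subcutaneously into the right flank; oral gavage started at tumor size 150–200 mm³, 5 mice per group, compound in 0.5% methylcellulose/0.4% Tween 80 in ddH₂O; body weight and tumor volume [(W²×L)/2] measured daily; TGI versus vehicle.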
Structure (SMILES),GI50 at 72 h [1],GI50 [2],GI50 at 72 h [3],other results
Cc1nc(NC(=O)C2CCN(C)CC2)sc1-c1ccc2c(/C=C/c3ccccn3)n[nH]c2c1,2.51 µM,0.089 µM,2.04 µM,–
Cc1nc(NC(=O)CN2CCN(C)CC2)sc1-c1ccc2c(-c3cccnc3)n[nH]c2c1,5.13 µM,0.251 µM,2.63 µM,–
Cc1nc(NC(=O)C(C)C)sc1-c1ccc2c(/C=C/c3ccccn3)n[nH]c2c1,1.58 µM,0.251 µM,0.181 µM,–
Cc1nc(NC(=O)C2CCNCC2)sc1-c1ccc2c(/C=C/c3ccccn3)n[nH]c2c1,8.71 µM,0.145 µM,3.05 µM,–
COCCOCC(=O)Nc1nc(C)c(-c2ccc3c(/C=C/c4ccccn4)n[nH]c3c2)s1,1.07 µM,0.035 µM,1.78 µM,–
CN1CCN(Cc2ccc(C(=O)NCCSc3ccc4c(/C=C/c5ccccn5)n[nH]c4c3)cc2C(F)(F)F)CC1,4.4 µM,0.37 µM,0.041 µM,–
Cc1nc(NC(=O)CC2CCN(C)CC2)sc1-c1ccc2c(/C=C/c3ccccn3)n[nH]c2c1,1.56 µM,0.032 µM,0.57 µM,–
CN1CCN(Cc2ccc(NC(=O)NCCSc3ccc4c(/C=C/c5ccccn5)n[nH]c4c3)cc2C(F)(F)F)CC1,–,0.646 µM,0.042 µM,–
Cc1nc(NC(=O)Cc2cccc(Cl)c2)sc1-c1ccc2c(/C=C/c3ccccn3)n[nH]c2c1,4.1 µM,0.002 µM,0.01 µM,–
Cc1nc(NC(=O)c2ccc(CN3CCN(C)CC3)cc2)sc1-c1ccc2c(/C=C/c3ccccn3)n[nH]c2c1,1.46 µM,0.008 µM,0.012 µM,–
Cc1nc(NC(=O)Cc2cccc(C(F)(F)F)c2)sc1-c1ccc2c(/C=C/c3ccccn3)n[nH]c2c1,2.31 µM,0.002 µM,0.013 µM,–
COc1ccc(CC(=O)Nc2nc(C)c(-c3ccc4c(/C=C/c5ccccn5)n[nH]c4c3)s2)cc1OC,4.87 µM,0.04 µM,0.019 µM,–
Cc1nc(NC(=O)CN2CCN(C)CC2)sc1-c1ccc2c(-c3cnc(N)nc3)n[nH]c2c1,> 10 µM,0.752 µM,5.63 µM,–
CN1CCN(Cc2ccc(NC(=O)CCSc3ccc4c(/C=C/c5ccccn5)n[nH]c4c3)cc2C(F)(F)F)CC1,–,0.063 µM,0.002 µM,–
Cc1nc(NC(=O)Nc2cccc(C(F)(F)F)c2)sc1-c1ccc2c(/C=C/c3ccccn3)n[nH]c2c1,0.105 µM,0.003 µM,0.004 µM,–
O=C(Nc1cnn2ccc(N3CCC[C@@H]3c3cc(F)ccc3F)nc12)N1CC[C@H](O)C1 [LAROTRECTINIB],> 10 µM,–,–,GI50 [4]: 0.258 µM; GI50 [5]: 0.102 µM; GI50 [6]: 0.602 µM; GI50 [7]: 0.148 µM; GI50 [8]: 0.011 µM; inhibition in vivo at 80 mg/kg/day [9]: 38.5%; inhibition in vivo at 80 mg/kg/day [10]: 33.8%; inhibition in vivo at 80 mg/kg/day [11]: 78.9%
CN1CCN(Cc2ccc(NC(=O)CCSc3ccc4c(-c5ccncc5)n[nH]c4c3)cc2C(F)(F)F)CC1,–,0.448 µM,0.001 µM,–
CN1CCN(Cc2ccc(C(=O)Nc3cccc(Sc4ccc5c(/C=C/c6ccccn6)n[nH]c5c4)c3)cc2C(F)(F)F)CC1,1.26 µM,0.92 µM,0.013 µM,–
Cc1nc(NC(=O)C(N)Cc2ccccc2)sc1-c1ccc2c(/C=C/c3ccccn3)n[nH]c2c1 (stereo not given),0.708 µM,0.068 µM,0.097 µM,–

Structure (SMILES),GI50 at 72 h [1],GI50 [2],GI50 at 72 h [3],other results
CN1CCN(Cc2ccc(NC(=O)Nc3cccc(Sc4ccc5c(/C=C/c6ccccn6)n[nH]c5c4)c3)cc2C(F)(F)F)CC1,3.09 µM,0.062 µM,0.015 µM,–
Cc1nc(NC(=O)CN2CCN(C)CC2)sc1-c1ccc2c(-c3ccn(C)n3)n[nH]c2c1,1.53 µM,0.073 µM,0.351 µM,–
CN1CCN(Cc2ccc(NC(=O)CCSc3ccc4c(-c5cccnc5)n[nH]c4c3)cc2C(F)(F)F)CC1,–,0.736 µM,0.009 µM,–
Cc1nc(NC(=O)c2cccc(C(F)(F)F)c2)sc1-c1ccc2c(/C=C/c3ccccn3)n[nH]c2c1,> 10 µM,0.003 µM,0.005 µM,–
Cc1nc(NC(=O)CN2CCN(C)CC2)sc1-c1ccc2c(-c3cncc(F)c3)n[nH]c2c1,1.69 µM,0.054 µM,1.8 µM,–
Cc1nc(NC(=O)CC2CCCNC2)sc1-c1ccc2c(/C=C/c3ccccn3)n[nH]c2c1 (stereo not given),8.35 µM,0.3 µM,1.93 µM,–
Cc1n[nH]c2cc(SCCC(=O)Nc3ccc(CN4CCN(C)CC4)c(C(F)(F)F)c3)ccc12,–,0.729 µM,0.009 µM,–
CN1CCN(Cc2ccc(NC(=O)CCSc3ccc4c(/C=C/c5ccncc5)n[nH]c4c3)cc2C(F)(F)F)CC1,0.543 µM,0.018 µM,0.002 µM,–
Cc1nc(NC(=O)CC2CCNCC2)sc1-c1ccc2c(/C=C/c3ccccn3)n[nH]c2c1,> 10 µM,0.116 µM,0.982 µM,–
CN1CCN(Cc2ccc(C(=O)NCCCSc3ccc4c(/C=C/c5ccccn5)n[nH]c4c3)cc2C(F)(F)F)CC1,–,0.37 µM,0.001 µM,–
Cc1nc(NC(=O)CN2CCN(C)CC2)sc1-c1ccc2c(-c3cccc(F)c3)n[nH]c2c1,1.74 µM,> 10 µM,1.71 µM,–
CN1CCN(Cc2ccc(NC(=O)CCSc3ccc4c(/C=C/c5cnccn5)n[nH]c4c3)cc2C(F)(F)F)CC1,1.64 µM,0.088 µM,0.002 µM,–
CSCCC(N)C(=O)Nc1nc(C)c(-c2ccc3c(/C=C/c4ccccn4)n[nH]c3c2)s1 (stereo not given),0.594 µM,0.013 µM,0.101 µM,–
Cc1nc(NC(=O)Cc2cccc3ccccc23)sc1-c1ccc2c(/C=C/c3ccccn3)n[nH]c2c1,3.69 µM,0.033 µM,0.015 µM,–
CC(=O)Nc1nc(C)c(-c2ccc3c(/C=C/c4ccccn4)n[nH]c3c2)s1,5.24 µM,4.31 µM,0.301 µM,–
Cc1ccc(-c2n[nH]c3cc(SCCC(=O)Nc4ccc(CN5CCN(C)CC5)c(C(F)(F)F)c4)ccc23)cn1,–,0.516 µM,0.001 µM,–
Cc1nc(NC(=O)CN2CCN(CCO)CC2)sc1-c1ccc2c(/C=C/c3ccccn3)n[nH]c2c1,1.02 µM,0.018 µM,0.081 µM,–
CN1CCN(Cc2ccc(NC(=O)CC(=O)Nc3ccc4c(/C=C/c5ccccn5)n[nH]c4c3)cc2C(F)(F)F)CC1,2.5 µM,0.248 µM,0.004 µM,–
